Reference: ChEMBL document CHEMBL1649157, “Intracellular activity of antibiotics against Staphylococcus aureus in a mouse peritonitis model” (Antimicrob Agents Chemother, 2009)
Calls of active or inactive are those of the source. No cut-off for these calls is given here.

How the values were obtained:
[1] = test system: Staphylococcus aureus; assay: Antibacterial activity against Staphylococcus aureus E19977 infected in NMRI mouse assessed as log reduction in intracellular bacterial cfu in peritoneum at 10 to 200 mg/kg, sc administered 2 hrs after infection measured after 4 hrs; type: functional, organism-based
Method in brief: (§1)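 Dose–response in i.p.-infected NMRI mice (mucin adjuvant). Single doses of 200, 60, 30, 20 or 10 mg/kg were given 2 h after inoculation, with 4–16 mice per group. Peritoneal wash was sampled 4 h later and split by lysostaphin/centrifugation into total, extra- and intracellular counts, then expressed as Δlog10 CFU/ml against log dose. Vehicle controls were plotted as 0.3 mg/kg. Hill fit (variable slope); static dose interpolated.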

[2] = test system: Staphylococcus aureus; assay: Bactericidal activity against Staphylococcus aureus E19977 assessed as log reduction in cfu at 1.5 mg/liter upto 24 hrs by time-kill study; type: functional
Method in brief: (§2)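 Clinical bacteremia isolate (penicillin-resistant, methicillin-susceptible). Exponential-phase bacteria were placed in an in vitro kinetic model that simulates drug elimination without changing the inoculum. The starting drug level matched the human free peak serum concentration after a single dose, with simulated human elimination half-life. Samples were taken at 0, 2, 4, 6, 8, 12 and 24 h, with growth controls in each run.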

[3] = test system: Staphylococcus aureus; assay: Bactericidal activity against Staphylococcus aureus E19977 assessed as log reduction in cfu at 20 mg/liter upto 24 hrs by time-kill study; type: functional
Method in brief: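 In vitro kinetic model: exponential-phase bacteria at a final 10^6.3 CFU/ml were exposed to a starting concentration set to the human free peak level. Elimination followed the simulated human half-life. Samples were taken at 0, 2, 4, 6, 8, 12 and 24 h and counted on 5% blood agar (detection limit 25 CFU/ml). Growth controls were included; n = 2.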

[4] = test system: Staphylococcus aureus; assay: Antibacterial activity against Staphylococcus aureus E19977 infected in NMRI mouse assessed as log reduction in bacterial cfu in peritoneum at 10 to 200 mg/kg, sc administered 2 hrs after infection measured after 4 hrs; type: functional, organism-based; method in brief: as §1
[5] = test system: Staphylococcus aureus; assay: Antibacterial activity against Staphylococcus aureus E19977 infected in NMRI mouse assessed as log reduction in extracellular bacterial cfu in peritoneum at 200 mg/kg, sc administered 2 hrs after infection evry 8 hrs as three-dose regimen measured after 19 hrs; type: functional; settings: route subcutaneous
[6] = Cmax in human at 1000 mg, po; type: ADME, organism-based; design: dose 1000 mg, route oral; settings: in vivo
[7] = test system: Staphylococcus aureus; assay: Antibacterial activity against Staphylococcus aureus E19977 infected in NMRI mouse assessed as log reduction in bacterial cfu in peritoneum at 200 mg/kg, sc administered 2 hrs after infection measured after 4 hrs; type: functional, organism-based; design: dose 200 mg/kg; method in brief: as §1
[8] = test system: Staphylococcus aureus; assay: Antibacterial activity against Staphylococcus aureus E19977 infected in NMRI mouse assessed as log reduction in bacterial cfu in peritoneum at 60 mg/kg, sc administered as single dose 3 hrs after infection measured after 4 hrs; type: functional, organism-based; design: dose 60 mg/kg
Method in brief: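 NMRI mice were infected i.p. with S. aureus E19977 in 5% mucin. A single dose (60 mg/kg or 10 mg/kg) was given 1, 2 or 3 h after inoculation, four mice per group. Peritoneal wash was sampled after 4 h of treatment and separated into total, extracellular and intracellular counts by lysostaphin/centrifugation. Δlog10 CFU/ml was calculated against vehicle-treated mice infected for the same time (5, 6 or 7 h).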

[9] = test system: Staphylococcus aureus; assay: Antibacterial activity against Staphylococcus aureus E19977 infected in NMRI mouse assessed as log reduction in bacterial cfu in peritoneum at 200 mg/kg, sc administered 2 hrs after infection evry 8 hrs as three-dose regimen measured after 19 hrs; type: functional; settings: route subcutaneous
Method in brief: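 Female outbred NMRI mice (25 to 30 g) were infected i.p. with 0.5 ml of 10^7.7 CFU/ml S. aureus E19977 in 5% (wt/vol) mucin. The first dose was given 2 h after inoculation, either once or as three doses every 8 h, with four mice per group. Mice were euthanized 19 h after treatment onset and washed peritoneally with 2.0 ml saline. Total CFU were counted by duplicate spotting of 10-fold dilutions on 5% blood agar.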

[10] = test system: Staphylococcus aureus; assay: Bactericidal activity against Staphylococcus aureus E19977 assessed as log reduction in cfu at 9 mg/liter after 24 hrs by time-kill study; type: functional, organism-based
Method in brief: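 In vitro kinetic model simulating antibiotic elimination without inoculum change. Exponential-phase E19977 was added at a final 10^6.3 CFU/ml. Starting drug concentration matched the human free peak, with the human half-life simulated. Samples were plated on 5% blood agar at 0, 2, 4, 6, 8, 12 and 24 h, with growth controls in each run. Results are shown as mean and range, n = 2.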

[11] = test system: Staphylococcus aureus; assay: Antibacterial activity against Staphylococcus aureus E19977 infected in NMRI mouse assessed as log reduction in extracellular bacterial cfu in peritoneum at 200 mg/kg, sc administered 2 hrs after infection measured after 4 hrs; type: functional, organism-based; design: dose 200 mg/kg; method in brief: as §1
[12] = test system: Staphylococcus aureus; assay: Bactericidal activity against Staphylococcus aureus E19977 assessed as log reduction in cfu at 2 mg/liter upto 24 hrs by time-kill study; type: functional; method in brief: as §2

Q: For `Cc1onc(-c2c(Cl)cccc2Cl)c1C(=O)N[C@@H]1C(=O)N2[C@@H]1SC(C)(C)[C@@H]2C(=O)O` [DICLOXACILLIN], which Activity [1] is on record?
A: Dose-dependent effect

Q: And the FC [2]?
A: 2

Q: What about the FC [3] of the same molecule?
A: >2

Q: And the Activity [4]?
A: Dose-dependent effect

Q: What about the FC [5] of the same molecule?
A: 2

Q: What about the Cmax [6] of the same molecule?
A: 30000 ng/mL

Q: And the Activity [7]?
A: Active

Q: And the Activity [8]?
A: inactive

Q: What about the FC [9] of the same molecule?
A: 2

Q: And the Activity [10]?
A: inactive

Q: What about the Activity [11] of the same molecule?
A: Active

Q: And the FC [12]?
A: 2
